In ChEMBL document CHEMBL2163237, “Molecular determinants of selectivity and efficacy at the dopamine D3 receptor” (J Med Chem, 2012):

Tests used:
D(3) dopamine receptor [1] = biological target: T1, D(3) dopamine receptor (Homo sapiens, UniProt P35462); assay: Displacement of [125I]IABN from human D3 receptor expressed in HEK293 cells after 60 mins by gamma counting analysis; type: cell-based
Procedure, shortened: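 Competitor spanned 5 orders of magnitude. Nonspecific binding defined with 15 µM (+)-butaclamol. Filtration with cold wash, then gamma counting. Single-site IC50 converted to Ki by Cheng-Prusoff. Mean of ≥3 independent experiments.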

Homo sapiens = species on record: Homo sapiens; assay: Selectivity ratio of Ki for human D2L receptor to Ki for human D3 receptor
D(2) dopamine receptor = D(2) dopamine receptor (Homo sapiens, UniProt P14416); assay: Displacement of [125I]IABN from human D2L receptor expressed in HEK293 cells after 60 mins by gamma counting analysis; type: cell-based
D(2) dopamine receptor, sequence (P14416 whole entry): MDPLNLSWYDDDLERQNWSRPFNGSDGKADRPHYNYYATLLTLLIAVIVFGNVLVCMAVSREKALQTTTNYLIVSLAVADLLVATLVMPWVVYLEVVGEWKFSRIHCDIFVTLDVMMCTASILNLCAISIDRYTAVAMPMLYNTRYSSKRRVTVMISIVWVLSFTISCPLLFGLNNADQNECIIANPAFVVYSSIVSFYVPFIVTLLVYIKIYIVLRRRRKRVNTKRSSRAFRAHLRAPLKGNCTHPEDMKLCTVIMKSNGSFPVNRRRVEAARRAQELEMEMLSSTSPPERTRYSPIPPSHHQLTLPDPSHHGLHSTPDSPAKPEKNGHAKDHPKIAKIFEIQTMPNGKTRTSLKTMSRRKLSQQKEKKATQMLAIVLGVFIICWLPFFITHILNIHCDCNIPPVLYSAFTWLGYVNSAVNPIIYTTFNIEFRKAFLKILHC
Procedure, shortened: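 Competitor spanned 5 orders of magnitude. Filtration with cold wash, then gamma counting. Single-site IC50 converted to Ki by Cheng-Prusoff. Mean of ≥3 independent experiments.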

D(3) dopamine receptor [2] = biological target: T1, D(3) dopamine receptor; assay: Partial agonist activity at human D3 receptor expressed in HEK293T cells coexpressing GalphaoA-91-Rluc8 and mVenus-Gbeta1gamma2 after 2 mins by bioluminescence resonance energy transfer assay relative to dopamine; type: functional, cell-based; conditions: HEK-293T
Procedure, shortened: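 Human D3R transiently co-transfected (PEI) into HEK-293T cells with GαoA-RLuc8 and split-mVenus Gβ1/Gγ2; assayed ~48 h post-transfection. Cells in PBS/0.1% glucose at room temperature (40 µg protein/well), coelenterazine h 5 µM for 8 min, ligand for 2 min; BRET1 ratio 510–540/485 nm.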

T1 sequence (P35462 whole entry): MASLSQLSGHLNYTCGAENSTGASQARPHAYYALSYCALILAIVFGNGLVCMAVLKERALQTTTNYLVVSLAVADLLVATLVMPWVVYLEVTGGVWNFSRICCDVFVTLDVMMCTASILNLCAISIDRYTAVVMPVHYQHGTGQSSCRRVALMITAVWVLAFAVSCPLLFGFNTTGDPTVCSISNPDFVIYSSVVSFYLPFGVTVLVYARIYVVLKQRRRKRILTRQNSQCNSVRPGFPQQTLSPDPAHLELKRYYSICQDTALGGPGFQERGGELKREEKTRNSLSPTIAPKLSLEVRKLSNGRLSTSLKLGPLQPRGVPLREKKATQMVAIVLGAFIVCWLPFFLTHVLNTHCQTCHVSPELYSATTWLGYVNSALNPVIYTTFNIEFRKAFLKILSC

Structure (SMILES)	Ki (D(3) dopamine receptor [1]) [nM]	Ratio Ki (Homo sapiens)	Ki (D(2) dopamine receptor) [nM]	Emax (D(3) dopamine receptor [2]) [%]
CCC(=O)NCCCCN1CCN(c2ccccc2OC)CC1	38.6	2.18	84	–
COc1ccccc1N1CCN(C)CC1	590	0.45	265	–
CCCCN1CCN(c2cccc(Cl)c2Cl)CC1	1.9	1.79	3.4	–
CCCN1CCN(c2cccc(Cl)c2Cl)CC1	6.3	0.82	5.2	–
CCCCN1CCN(c2ccccc2OC)CC1	23.9	0.86	20.6	–
O=C(NCCCCN1CCN(c2cccc(Cl)c2Cl)CC1)c1cc2ccccc2[nH]1	1.4	–	–	16
CCC(=O)NCCCCN1CCN(c2cccc(Cl)c2Cl)CC1	4.8	3.25	15.6	–
CN1CCN(c2cccc(Cl)c2Cl)CC1	54.6	0.84	45.9	–
COc1ccccc1N1CCNCC1	2260	0.3	680	–
OCCN1CCN(c2cccc(Cl)c2Cl)CC1	36.3	1.75	63.7	–
Clc1cccc(N2CCNCC2)c1Cl	197	0.69	137	–
COc1ccccc1N1CCN(CCCCNC(=O)c2cc3ccccc3[nH]2)CC1	–	–	–	8.38
O=C(NCC[C@@H](O)CN1CCN(c2cccc(Cl)c2Cl)CC1)c1cc2ccccc2[nH]1	–	–	–	20.6
CCCCNC(=O)c1cc2ccccc2[nH]1	21500	–	–	–
